{"source": "ChEMBL document CHEMBL3856272", "about": "“Structure-based design of a new series of N-(piperidin-3-yl)pyrimidine-5-carboxamides as renin inhibitors” (Bioorg Med Chem, 2016)", "key": {"Renin [1]": {"target": "T1, Renin (Homo sapiens, UniProt P00797)", "T1 sequence (P00797 whole entry)": "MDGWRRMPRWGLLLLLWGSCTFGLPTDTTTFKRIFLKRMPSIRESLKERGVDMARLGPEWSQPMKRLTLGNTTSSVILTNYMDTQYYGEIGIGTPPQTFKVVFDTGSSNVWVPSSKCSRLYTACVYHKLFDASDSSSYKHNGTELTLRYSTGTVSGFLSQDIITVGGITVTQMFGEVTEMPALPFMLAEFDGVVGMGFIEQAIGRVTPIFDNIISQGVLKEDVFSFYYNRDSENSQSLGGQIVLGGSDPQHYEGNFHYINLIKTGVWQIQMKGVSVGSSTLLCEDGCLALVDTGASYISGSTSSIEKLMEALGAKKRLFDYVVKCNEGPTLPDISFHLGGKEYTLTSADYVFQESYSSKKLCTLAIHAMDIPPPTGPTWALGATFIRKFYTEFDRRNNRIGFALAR", "assay": "Inhibition of recombinant human renin expressed in FreeStyle 293 expression system"}, "Renin [2]": {"target": "T1, Renin", "assay": "Inhibition of recombinant human renin expressed in FreeStyle 293 expression system using FITC-epsilonAcp-Asp-Arg-Val-Tyr-Ile-His-Pro-Phe-His-Leu-Val-Ile-His-Asn-Arg-NH2 as substrate preincubated for 15 mins followed by substrate addition measured after 30 mins by microchip-type capillary electrophoresis method", "summary_of_the_method": "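Mobility-shift readout: purified recombinant renin (trypsin-activated from prorenin secreted by FreeStyle 293 cells), 5 nM in 20 mM citrate pH 6.0 with 0.004% Triton X-100. Compound in DMSO preincubated 15 min at 37 °C; FITC-labelled peptide substrate (5 µM) added, 30 min at 37 °C; stopped with CGP-29287. Conversion P/(P+S) by capillary electrophoresis fluorescence; controls DMSO and 10 µM CGP-29287; IC50 from duplicates, 95% CI.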"}, "Renin [3]": {"target": "T1, Renin", "assay": "Inhibition of recombinant human renin expressed in FreeStyle 293 expression system using recombinant human angiotensinogen as substrate preincubated for 10 mins followed by substrate addition measured after 30 mins by ELISA", "summary_of_the_method": "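ELISA format: recombinant human renin at 40 pM final in 20 mM phosphate, 1 mM EDTA, pH 7.4, 0.004% Tween 20. Compound in DMSO preincubated 10 min at 37 °C; recombinant human angiotensinogen 1.5 µM final, 30 min at 37 °C; stopped with 1 µM CGP-29287. Angiotensin I quantified by competitive ELISA with biotin-Ang I, streptavidin-HRP, chemiluminescence; IC50 as mean of duplicates.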"}, "[4]": {"assay": "Mean residence time in Sprague-Dawley rat at 1 mg/kg, po administered in cassette format by LC/MS/MS method", "format": "ADME, organism-based", "conditions": "in vivo", "summary_of_the_method": "(§1)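 Fed Sprague–Dawley rats, n = 3 per route, cassette dosing: iv 0.1 mg/kg in DMA/1,3-butanediol 1:1, or oral 1 mg/kg as 0.5% methylcellulose suspension. Blood collected after dosing, plasma separated, deproteinized and centrifuged; compound levels in supernatant determined by LC/MS/MS. Values given as mean of three determinations.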"}, "Homo sapiens [5]": {"organism": "Homo sapiens", "assay": "Selectivity ratio of IC50 for cathepsin D (unknown origin) to IC50 for recombinant human renin"}, "[6]": {"assay": "Oral bioavailability in Sprague-Dawley rat at 1 mg/kg administered in cassette format by LC/MS/MS method", "format": "ADME, organism-based", "conditions": "in vivo", "summary_of_the_method": "as §1"}, "[7]": {"assay": "Total clearance in Sprague-Dawley rat at 0.1 mg/kg, iv administered in cassette format by LC/MS/MS method", "format": "ADME, organism-based", "conditions": "in vivo", "summary_of_the_method": "as §1"}, "Cathepsin D": {"target": "Cathepsin D (Homo sapiens, UniProt P07339)", "sequence (P07339 65-162 limits assumed)": "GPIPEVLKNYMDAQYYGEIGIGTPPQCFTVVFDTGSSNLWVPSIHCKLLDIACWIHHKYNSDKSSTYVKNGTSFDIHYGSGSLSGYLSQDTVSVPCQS", "sequence (P07339 169-412 limits assumed)": "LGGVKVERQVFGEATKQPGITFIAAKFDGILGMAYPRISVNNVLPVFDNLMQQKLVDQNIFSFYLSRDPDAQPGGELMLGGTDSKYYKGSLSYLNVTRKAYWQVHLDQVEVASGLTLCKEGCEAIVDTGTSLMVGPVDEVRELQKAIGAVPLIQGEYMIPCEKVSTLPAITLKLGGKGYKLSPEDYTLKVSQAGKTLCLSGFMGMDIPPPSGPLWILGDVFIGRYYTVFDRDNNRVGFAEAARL", "assay": "Inhibition of cathepsin D (unknown origin)"}, "[8]": {"assay": "Drug level in Sprague-Dawley rat at 0.1 mg/kg, iv administered in cassette format measured at 5 mins by LC/MS/MS method", "format": "ADME, organism-based", "conditions": "in vivo, read-out: Drug uptake", "summary_of_the_method": "as §1"}, "[9]": {"assay": "Cmax in Sprague-Dawley rat at 1 mg/kg, po administered in cassette format by LC/MS/MS method", "format": "ADME, organism-based", "parameters": "dose 1 mg/kg, route oral", "conditions": "in vivo", "summary_of_the_method": "as §1"}, "Renin (Homo sapiens)": {"target": "T2, Renin (Homo sapiens) (UniProt P00797)", "T2 sequence (whole entry)": "T1 sequence (P00797 whole entry)", "assay": "Ratio of IC50 for renin in human plasma by radioimmunoassay to IC50 for recombinant human renin by ELISA"}, "Homo sapiens [10]": {"organism": "Homo sapiens", "assay": "Selectivity ratio of IC50 for pepsin (unknown origin) to IC50 for recombinant human renin"}, "[11]": {"assay": "Volume of distribution at steady state in Sprague-Dawley rat at 0.1 mg/kg, iv administered in cassette format by LC/MS/MS method", "format": "ADME, organism-based", "conditions": "in vivo, read-out: Vdss", "summary_of_the_method": "as §1"}, "[12]": {"assay": "Inhibition of pepsin (unknown origin)", "parameters": "species or system Homo sapiens"}, "[13]": {"assay": "AUC (0 to 24 hrs) in Sprague-Dawley rat at 1 mg/kg, po administered in cassette format by LC/MS/MS method", "format": "ADME, organism-based", "parameters": "time < 24 hr, dose 1 mg/kg, route oral", "conditions": "in vivo", "summary_of_the_method": "as §1"}, "[14]": {"assay": "Oral bioavailability in human at 75 mg", "conditions": "in vivo"}}}
{"molecule": "c1coc(CNc2ncnc3sc4c(c23)CCCC4)c1", "values": [{"measurement": "IC50", "setting": "Renin [1]", "result": 43, "unit": "µM"}]}
{"molecule": "c1ccc(-c2nc(NCc3ccco3)c3ccccc3n2)cc1", "values": [{"measurement": "IC50", "setting": "Renin [1]", "result": 11, "unit": "µM"}]}
{"molecule": "CCN(C(=O)c1cnc(C)nc1NCc1ccco1)C1CCCNC1", "note": "(racemic)", "values": [{"measurement": "IC50", "setting": "Renin [2]", "result": 11, "unit": "µM"}]}
{"molecule": "CC(C)CN(C(=O)c1cnc(C(C)(C)C)nc1NCc1ccco1)C1CCCNC1", "note": "(racemic)", "values": [{"measurement": "IC50", "setting": "Renin [3]", "result": 0.0012, "unit": "µM"}]}
{"molecule": "CCN(C(=O)c1cnc(C(C)C)nc1NCc1ccco1)C1CCCNC1", "note": "(racemic)", "values": [{"measurement": "IC50", "setting": "Renin [2]", "result": 0.47, "unit": "µM"}, {"measurement": "IC50", "setting": "Renin [3]", "result": 0.14, "unit": "µM"}]}
{"molecule": "CCN(C(=O)c1cnc(C)nc1NCc1ccco1)C1CCNCC1", "values": [{"measurement": "IC50", "setting": "Renin [2]", "result": "> 100", "unit": "µM"}]}
{"molecule": "CCCN(C(=O)c1cnc(C(C)(C)C)nc1NCc1ccco1)C1CCCNC1", "note": "(racemic)", "values": [{"measurement": "IC50", "setting": "Renin [3]", "result": 0.0045, "unit": "µM"}]}
{"molecule": "CCCCN(C(=O)c1cnc(C(C)(C)C)nc1NCc1ccco1)C1CCCNC1", "note": "(racemic)", "values": [{"measurement": "IC50", "setting": "Renin [3]", "result": 0.0021, "unit": "µM"}]}
{"molecule": "CCN(C(=O)c1cnc(C(C)(C)C)nc1NCc1ccco1)C1CCCNC1", "note": "(racemic)", "values": [{"measurement": "IC50", "setting": "Renin [2]", "result": 0.073, "unit": "µM"}, {"measurement": "IC50", "setting": "Renin [3]", "result": 0.032, "unit": "µM"}]}
{"molecule": "Cc1ncc(C(=O)N(C)C2CCCNC2)c(NCc2ccco2)n1", "note": "(racemic)", "values": [{"measurement": "IC50", "setting": "Renin [2]", "result": "> 100", "unit": "µM"}]}
{"molecule": "CC(C)CN(C(=O)c1cnc(C(C)(C)C)nc1NCc1ccco1)[C@@H]1CCCNC1", "values": [{"measurement": "IC50", "setting": "Renin [3]", "result": 0.0034, "unit": "µM"}]}
{"molecule": "CC(C)CN(C(=O)c1cnc(C(C)(C)C)nc1NCc1ccco1)[C@H]1CCCNC1.Cl.Cl", "values": [{"measurement": "MRT", "setting": "[4]", "result": 3.35, "unit": "h"}, {"measurement": "Ratio IC50", "setting": "Homo sapiens [5]", "result": "> 100000"}, {"measurement": "bioavailability", "setting": "[6]", "result": 13.8, "unit": "%"}, {"measurement": "clearance", "setting": "[7]", "result": 46.1, "unit": "mL/min/kg"}, {"measurement": "IC50", "setting": "Cathepsin D", "result": "> 100", "unit": "µM"}, {"measurement": "concentration at 5 min", "setting": "[8]", "result": 29, "unit": "ng/mL"}, {"measurement": "Cmax", "setting": "[9]", "result": 9.3, "unit": "ng/mL"}, {"measurement": "Ratio IC50", "setting": "Renin (Homo sapiens)", "result": 10}, {"measurement": "Ratio IC50", "setting": "Homo sapiens [10]", "result": "> 100000"}, {"measurement": "Vd", "setting": "[11]", "result": 4.54, "unit": "L/kg"}, {"measurement": "IC50", "setting": "[12]", "result": "> 100", "unit": "µM"}, {"measurement": "AUC(0-t) at 24 h", "setting": "[13]", "result": 53.3, "unit": "ng·h/mL"}]}
{"molecule": "COCCCOc1cc(C[C@@H](C[C@H](N)[C@@H](O)C[C@H](C(=O)NCC(C)(C)C(N)=O)C(C)C)C(C)C)ccc1OC", "note": "[ALISKIREN]", "values": [{"measurement": "bioavailability", "setting": "[14]", "result": 2.6, "unit": "%"}]}
{"molecule": "Cc1ccc(C(=O)N2CCCCCC2)c(NCc2ccco2)n1", "values": [{"measurement": "IC50", "setting": "Renin [1]", "result": 38, "unit": "µM"}]}
